Source: ChEMBL document CHEMBL4602731, “A γ-Lactam Siderophore Antibiotic Effective against Multidrug-Resistant Gram-Negative Bacilli” (J Med Chem, 2020)
≈ marks a conversion by molar mass, not a printed value.

How the values were obtained:
[1] = tested on: Klebsiella pneumoniae; test: Antimicrobial activity against Klebsiella pneumoniae clinical isolates by standard broth microdilution method; format: functional
[2] = tested on: Pseudomonas aeruginosa; test: Antimicrobial activity against Pseudomonas aeruginosa clinical isolates by standard broth microdilution method; format: functional
[3] = Inhibition of Acinetobacter baumanni PBP3 assessed as reduction in fluorescence intensity of bocillin labeled protein by SDS-PAGE analysis; set-up: species or system Acinetobacter baumannii
[4] = tested on: Escherichia coli; test: Antimicrobial activity against Escherichia coli clinical isolates by standard broth microdilution method; format: functional
[5] = Stability in pH 7.5 phosphate buffer assessed as compound hydrolysis measured 24 hrs after reconstitution; format: physicochemical; settings: read-out: Drug degradation
[6] = Substrate activity at VIM-2 (unknown origin) assessed as Kcat for compound hydrolysis by diode array spectrophotometry; format: ADME; settings: bacteria
[7] = Substrate activity at IMP-1 (unknown origin) assessed as Kcat for compound hydrolysis by diode array spectrophotometry; format: ADME; settings: bacteria
[8] = Substrate activity at IMP-1 (unknown origin) assessed as Kcat/Km ratio for compound hydrolysis by diode array spectrophotometry; format: ADME; settings: bacteria
[9] = Substrate activity at VIM-2 (unknown origin) assessed as Kcat/Km ratio for compound hydrolysis by diode array spectrophotometry; format: ADME; settings: bacteria
[10] = tested on: Pseudomonas aeruginosa; test: Antimicrobial activity against Pseudomonas aeruginosa PAO1 in presence of 1 ug/ml iron by standard broth microdilution method; format: functional
Outline: (§1)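 MICs by CLSI broth microdilution, inoculum 6 × 10^4 CFU/mL, in cation-adjusted Mueller–Hinton broth iron-depleted with cation-exchange resin (reported to leave 0.02 μg/mL iron). Soluble iron added back; total media iron expected 0.02, 0.12, 1.02 and 10.02 μg/mL.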

[11] = AUC (extrapolated) in CD1 mouse at 50 mg/kg, iv after 2 hrs by HPLC-MS/MS analysis; format: ADME, organism-based; settings: in vivo
Outline: (§2)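 CD-1 mice, single IV dose of 50 mg/kg, parallel sampling in groups of 24 animals. Blood is taken by cardiac puncture under isoflurane into lithium heparin or K2EDTA tubes and spun at 2500 × g for 15 min at 4 °C. Plasma is precipitated with acetonitrile and run on HPLC-MS/MS against a spiked-plasma calibration curve with internal standard. Parameters come from noncompartmental analysis.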

[12] = AUC (infinity) in CD1 mouse at 50 mg/kg, iv after 2 hrs by HPLC-MS/MS analysis; format: ADME, organism-based; set-up: dose 50 mg/kg, route intravenous, time infinity; settings: in vivo; outline: as §2
[13] = Substrate activity at OXA-24 (unknown origin) assessed as compound hydrolysis at 100 uM by diode array spectrophotometry; format: ADME; settings: bacteria
[14] = tested on: Hepatocyte; test: Toxicity in human primary hepatocytes at 100 uM incubated for 72 hrs; format: cell-based
Outline: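 Primary human hepatocytes exposed to compound at a maximum of 100 μM for 72 h.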

[15] = biological target: cGMP-inhibited 3',5'-cyclic phosphodiesterase 3A (Homo sapiens) (UniProt Q14432); test: Inhibition of PDE3A (unknown origin) at 30 uM relative to control
cGMP-inhibited 3',5'-cyclic phosphodiesterase 3A (Homo sapiens), sequence (Q14432 whole entry): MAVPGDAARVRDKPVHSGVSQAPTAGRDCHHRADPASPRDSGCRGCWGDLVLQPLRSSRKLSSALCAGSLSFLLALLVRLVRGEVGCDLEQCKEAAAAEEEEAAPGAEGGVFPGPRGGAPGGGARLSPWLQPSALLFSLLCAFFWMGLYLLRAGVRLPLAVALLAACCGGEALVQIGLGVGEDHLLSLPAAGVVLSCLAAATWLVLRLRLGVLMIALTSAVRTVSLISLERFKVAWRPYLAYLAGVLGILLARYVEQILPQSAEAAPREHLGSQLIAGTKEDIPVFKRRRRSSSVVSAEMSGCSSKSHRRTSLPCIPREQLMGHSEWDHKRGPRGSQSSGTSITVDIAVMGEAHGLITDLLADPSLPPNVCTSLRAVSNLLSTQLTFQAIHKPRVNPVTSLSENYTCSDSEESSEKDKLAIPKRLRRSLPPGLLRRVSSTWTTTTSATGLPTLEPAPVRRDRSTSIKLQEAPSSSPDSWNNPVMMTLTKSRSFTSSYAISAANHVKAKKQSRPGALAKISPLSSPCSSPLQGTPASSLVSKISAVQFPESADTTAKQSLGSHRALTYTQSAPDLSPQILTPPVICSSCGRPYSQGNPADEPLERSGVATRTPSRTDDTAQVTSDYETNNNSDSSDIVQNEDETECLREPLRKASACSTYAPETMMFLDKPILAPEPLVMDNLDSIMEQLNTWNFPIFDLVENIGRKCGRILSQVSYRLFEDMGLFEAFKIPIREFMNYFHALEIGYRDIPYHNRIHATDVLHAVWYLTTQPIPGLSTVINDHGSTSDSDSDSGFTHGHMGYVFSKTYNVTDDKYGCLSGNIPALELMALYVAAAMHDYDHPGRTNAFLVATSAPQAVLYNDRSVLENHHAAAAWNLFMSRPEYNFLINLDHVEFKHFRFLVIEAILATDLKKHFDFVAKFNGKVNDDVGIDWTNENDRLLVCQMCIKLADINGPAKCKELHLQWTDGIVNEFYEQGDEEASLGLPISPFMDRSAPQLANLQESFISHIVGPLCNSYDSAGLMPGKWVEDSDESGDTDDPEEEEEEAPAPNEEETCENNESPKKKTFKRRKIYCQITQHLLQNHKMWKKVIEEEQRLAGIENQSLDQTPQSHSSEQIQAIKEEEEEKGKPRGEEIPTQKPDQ
Outline: (§3)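 Safety panel of 44 enzymes, receptors and channels, with compound tested at 30 μM. Percent inhibition is measured.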

[16] = tested on: Pseudomonas aeruginosa; test: Antimicrobial activity against Pseudomonas aeruginosa clinical isolate in presence of 10 ug/ml iron by standard broth microdilution method
[17] = Volume of distribution at steady state in CD1 mouse at 50 mg/kg, iv after 2 hrs by HPLC-MS/MS analysis; format: ADME, organism-based; settings: in vivo; outline: as §2
[18] = Half life in CD1 mouse at 50 mg/kg, iv after 2 hrs by HPLC-MS/MS analysis; format: ADME, organism-based; settings: in vivo; outline: as §2
[19] = Substrate activity at NDM-1 (unknown origin) assessed as Kcat/Km ratio for compound hydrolysis by diode array spectrophotometry; format: ADME; settings: bacteria
Outline: (§4)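 The compound is the substrate, in molar excess for pseudo-first-order conditions. Hydrolysis is followed spectrophotometrically at Δε336 = −5500 M−1 cm−1 in a 1 cm quartz cuvette.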

[20] = Initial drug concentration in CD1 mouse at 50 mg/kg, iv after 2 hrs by HPLC-MS/MS analysis; format: ADME, organism-based; settings: in vivo; outline: as §2
[21] = biological target: Voltage-gated inwardly rectifying potassium channel KCNH2 (Homo sapiens, UniProt Q12809); test: Binding affinity to human ERG at 30 uM
Voltage-gated inwardly rectifying potassium channel KCNH2, sequence (Q12809 whole entry): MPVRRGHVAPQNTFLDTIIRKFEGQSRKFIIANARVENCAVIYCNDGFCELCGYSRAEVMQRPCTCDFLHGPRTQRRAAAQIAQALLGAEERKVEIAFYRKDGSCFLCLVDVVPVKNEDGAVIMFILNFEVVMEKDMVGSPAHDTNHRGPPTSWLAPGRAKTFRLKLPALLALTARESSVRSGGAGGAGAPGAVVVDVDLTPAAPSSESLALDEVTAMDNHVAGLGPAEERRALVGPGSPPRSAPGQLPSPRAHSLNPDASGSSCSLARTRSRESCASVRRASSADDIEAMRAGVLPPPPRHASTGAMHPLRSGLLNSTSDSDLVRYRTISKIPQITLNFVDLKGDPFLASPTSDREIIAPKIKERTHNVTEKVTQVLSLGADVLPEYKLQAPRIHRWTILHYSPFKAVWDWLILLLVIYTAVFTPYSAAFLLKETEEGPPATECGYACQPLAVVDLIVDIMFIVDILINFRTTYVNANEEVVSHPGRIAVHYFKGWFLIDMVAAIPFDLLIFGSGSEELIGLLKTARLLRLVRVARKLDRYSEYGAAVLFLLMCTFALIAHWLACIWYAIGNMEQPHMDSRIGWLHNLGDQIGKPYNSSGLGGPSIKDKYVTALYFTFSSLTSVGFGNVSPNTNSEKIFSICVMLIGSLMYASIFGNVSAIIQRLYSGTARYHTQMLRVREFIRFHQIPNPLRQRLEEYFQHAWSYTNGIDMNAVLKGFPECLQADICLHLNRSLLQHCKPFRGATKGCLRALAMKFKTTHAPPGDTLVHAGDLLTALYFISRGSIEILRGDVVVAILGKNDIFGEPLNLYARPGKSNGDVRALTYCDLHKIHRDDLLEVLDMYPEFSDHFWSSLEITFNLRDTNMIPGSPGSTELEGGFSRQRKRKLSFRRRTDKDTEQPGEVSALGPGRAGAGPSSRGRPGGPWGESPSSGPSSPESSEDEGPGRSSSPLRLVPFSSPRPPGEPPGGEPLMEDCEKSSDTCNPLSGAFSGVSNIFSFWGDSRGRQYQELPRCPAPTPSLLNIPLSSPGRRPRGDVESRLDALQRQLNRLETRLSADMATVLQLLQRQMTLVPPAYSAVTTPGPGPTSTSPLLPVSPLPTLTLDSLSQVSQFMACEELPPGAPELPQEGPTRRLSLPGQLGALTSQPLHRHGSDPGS

[22] = Stability in pH 7.5 phosphate buffer assessed as compound hydrolysis after 2 weeks at room temperature; format: physicochemical; settings: read-out: Drug degradation
[23] = Substrate activity at PER-2 (unknown origin) assessed as compound hydrolysis at 100 uM by diode array spectrophotometry; format: ADME; settings: bacteria
[24] = AUClast in CD1 mouse at 50 mg/kg, iv after 2 hrs by HPLC-MS/MS analysis; format: ADME, organism-based; set-up: time < 2 hr, dose 50 mg/kg, route intravenous; settings: in vivo; outline: as §2
[25] = tested on: Pseudomonas aeruginosa; test: Antimicrobial activity against Pseudomonas aeruginosa PAO1 in presence of 10 ug/ml iron by standard broth microdilution method; format: functional; outline: as §1
[26] = Substrate activity at OXA-23 (unknown origin) assessed as compound hydrolysis at 100 uM by diode array spectrophotometry; format: ADME; settings: bacteria
[27] = tested on: Cytochrome P450; test: Inhibition of CYP450 (unknown origin) at 30 uM; format: ADME, protein assay; settings: human
[28] = biological target: Penicillin-binding protein 3 (Pseudomonas aeruginosa, UniProt Q51504); test: Inhibition of Pseudomonas aeruginosa PBP3 assessed as reduction in fluorescence intensity of bocillin labeled protein pre-incubated for 20 mins before bocillin addition by SDS-PAGE analysis
Penicillin-binding protein 3, sequence (Q51504 whole entry): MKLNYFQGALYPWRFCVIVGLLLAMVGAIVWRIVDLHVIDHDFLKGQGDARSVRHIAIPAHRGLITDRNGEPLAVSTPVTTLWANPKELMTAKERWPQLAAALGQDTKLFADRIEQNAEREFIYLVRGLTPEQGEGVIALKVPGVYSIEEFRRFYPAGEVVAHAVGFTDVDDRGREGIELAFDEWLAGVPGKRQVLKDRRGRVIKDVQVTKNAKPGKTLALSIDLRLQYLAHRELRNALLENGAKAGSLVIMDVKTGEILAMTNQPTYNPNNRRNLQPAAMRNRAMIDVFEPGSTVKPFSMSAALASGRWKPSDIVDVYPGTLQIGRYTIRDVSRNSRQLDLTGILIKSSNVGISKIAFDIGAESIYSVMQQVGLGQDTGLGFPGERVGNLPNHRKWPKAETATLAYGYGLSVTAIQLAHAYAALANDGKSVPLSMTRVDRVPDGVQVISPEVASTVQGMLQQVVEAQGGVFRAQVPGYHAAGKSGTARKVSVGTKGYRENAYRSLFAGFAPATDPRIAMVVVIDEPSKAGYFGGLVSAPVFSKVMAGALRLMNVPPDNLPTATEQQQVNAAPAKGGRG

[29] = biological target: Penicillin-binding protein 3 (Pseudomonas aeruginosa) (UniProt Q51504); test: Stabilization of Pseudomonas aeruginosa PBP3 assessed as melting temperature at 1 mM by DSF thermal shift assay (reference value: 44.1 +/- 0.14 degC)
Penicillin-binding protein 3 (Pseudomonas aeruginosa), sequence (Q51504 as listed by the source): as the sequence (Q51504 whole entry) above
Outline: (§5)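 Ligand at […], ceftazidime at 0.2 mM as positive control; no-ligand control with 1% DMSO. Derivative of fluorescence change plotted against temperature.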

[30] = tested on: Pseudomonas aeruginosa; test: Antimicrobial activity against Pseudomonas aeruginosa clinical isolate in absence of iron by standard broth microdilution method
[31] = Half life CD1 mouse liver microsomes; format: ADME, Microsome
[32] = biological target: Penicillin-binding protein 3 (Pseudomonas aeruginosa) (UniProt Q51504); test: Stabilization of Pseudomonas aeruginosa PBP3 assessed as increase in melting temperature at 1 mM by DSF thermal shift assay
[33] = Plasma concentration CD1 mouse at 50 mg/kg, iv after 2 hrs by HPLC-MS/MS analysis; format: ADME, organism-based; outline: as §2
[34] = Solubility in pH 7.5 phosphate buffer by nephelometry; format: physicochemical
Outline: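 Solubility in pH 7.5 phosphate buffer, measured by nephelometry.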

[35] = biological target: Prostaglandin G/H synthase 1 (Homo sapiens) (UniProt P23219); test: Inhibition of COX1 (unknown origin) at 30 uM relative to control; outline: as §3
Prostaglandin G/H synthase 1 (Homo sapiens), sequence (P23219 whole entry): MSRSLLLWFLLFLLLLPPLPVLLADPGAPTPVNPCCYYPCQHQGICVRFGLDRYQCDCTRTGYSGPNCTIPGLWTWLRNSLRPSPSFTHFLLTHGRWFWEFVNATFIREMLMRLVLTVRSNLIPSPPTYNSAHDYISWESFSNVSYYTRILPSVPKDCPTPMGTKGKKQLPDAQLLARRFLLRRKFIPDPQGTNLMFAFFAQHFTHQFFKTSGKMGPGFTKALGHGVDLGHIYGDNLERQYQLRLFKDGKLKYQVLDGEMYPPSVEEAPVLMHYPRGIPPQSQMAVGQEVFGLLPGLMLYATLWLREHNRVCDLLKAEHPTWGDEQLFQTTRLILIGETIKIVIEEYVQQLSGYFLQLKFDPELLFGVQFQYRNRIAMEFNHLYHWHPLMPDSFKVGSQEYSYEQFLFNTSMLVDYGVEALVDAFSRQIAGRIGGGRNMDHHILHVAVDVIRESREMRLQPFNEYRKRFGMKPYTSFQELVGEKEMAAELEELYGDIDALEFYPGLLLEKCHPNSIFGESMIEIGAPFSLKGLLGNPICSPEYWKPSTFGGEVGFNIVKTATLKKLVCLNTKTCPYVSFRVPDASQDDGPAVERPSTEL

[36] = Half life human liver microsomes; format: ADME, Microsome
[37] = tested on: Pseudomonas aeruginosa; test: Antimicrobial activity against Pseudomonas aeruginosa clinical isolate in presence of 1 ug/ml iron by standard broth microdilution method
[38] = Substrate activity at NDM-1 (unknown origin) assessed as Kcat for compound hydrolysis by diode array spectrophotometry; format: ADME; settings: bacteria; outline: as §4
[39] = Substrate activity at KPC-2 (unknown origin) assessed as compound hydrolysis at 100 uM by diode array spectrophotometry; format: ADME; settings: bacteria
[40] = tested on: Pseudomonas aeruginosa; test: Antimicrobial activity against Pseudomonas aeruginosa PAO1 in presence of 0.1 ug/ml iron by standard broth microdilution method; format: functional
Outline: (§6)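 CLSI broth microdilution in iron-depleted cation-adjusted Mueller–Hinton broth, made by cation-exchange resin treatment, with an inoculum of 6 × 10^4 CFU/mL. For the iron series, soluble iron is added to the depleted medium. Total iron in the tested media is expected to be 0.02, 0.12, 1.02 and 10.02 μg/mL.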

[41] = tested on: Pseudomonas aeruginosa; test: Antimicrobial activity against Pseudomonas aeruginosa PAO1 in absence of iron by standard broth microdilution method; format: functional; outline: as §6
[42] = tested on: Pseudomonas aeruginosa; test: Antimicrobial activity against Pseudomonas aeruginosa clinical isolate in presence of 0.1 ug/ml iron by standard broth microdilution method
[43] = biological target: Penicillin-binding protein 3 (Pseudomonas aeruginosa) (UniProt Q51504); test: Stabilization of Pseudomonas aeruginosa PBP3 assessed as melting temperature at 0.2 mM by DSF thermal shift assay (reference value: 44.1 +/- 0.14 degC); outline: as §5

NC(=O)[C@@H]1CC[C@@H]2CN1C(=O)N2OS(=O)(=O)O [AVIBACTAM]
MIC50 [1]: 0.5 µg/mL (≈ 1.89 µM)
MIC90 [1]: 2 µg/mL (≈ 7.54 µM)
MIC50 [2]: 4 µg/mL (≈ 15.1 µM)
MIC90 [2]: > 32 µg/mL

C[C@@H](O)[C@H]1C(=O)N2C(C(=O)O)=C(S[C@@H]3CN[C@H](CNS(N)(=O)=O)C3)[C@H](C)[C@H]12 [DORIPENEM]
IC50 [3]: 2300 nM

C[C@@H](O)[C@H]1C(=O)N2C(C(=O)O)=C(S[C@@H]3CN[C@H](C(=O)N(C)C)C3)[C@H](C)[C@H]12 [MEROPENEM]
MIC50 [1]: 16 µg/mL (≈ 41.7 µM)
MIC90 [1]: > 64 µg/mL
MIC50 [2]: 2 µg/mL (≈ 5.22 µM)
MIC90 [2]: > 8 µg/mL
MIC50 [4]: ≤ 1 µg/mL
MIC90 [4]: 8 µg/mL (≈ 20.9 µM)
degraded at 24 h [5]: > 30%

C[C@@H](O)[C@H]1C(=O)N2C(C(=O)O)=C(SCCN=CN)C[C@H]12 [IMIPENEM ANHYDROUS]
Kcat [6]: 57 s⁻¹
Kcat [7]: 36 s⁻¹
Kcat/Km [8]: 3.2e+06 M⁻¹ s⁻¹
Kcat/Km [9]: 6.7e+06 M⁻¹ s⁻¹

CC(C)(O/N=C(\C(=O)N[C@H]1CN2CC(C(=O)NCCN3C(=O)c4cc(O)c(O)cc4C3=O)=C(C(=O)O)N2C1=O)c1csc(N)n1)C(=O)O
MIC [10]: 16 µg/mL
%AUCextra [11]: 3%
AUC [12]: 57791 ng·h/mL
Kcat [6]: 20 s⁻¹
Activity [13]: Not Active
Activity [14]: Non-Toxic
MIC50 [1]: 1 µg/mL (≈ 1.46 µM)
inhibition [15]: 66%
MIC [16]: > 16 µg/mL
Vdss [17]: 2 L/kg
t1/2 [18]: 11 h
Kcat/Km [19]: 20000 M⁻¹ s⁻¹
C0 [20]: 200844 ng/mL
Activity [21]: Not Active
degraded at 336 h [22]: 4%
Activity [23]: Not Active
Kcat [7]: 5 s⁻¹
AUClast [24]: 55866 ng·h/mL
MIC [25]: > 16 µg/mL
Activity [26]: Not Active
inhibition (INH) [27]: Not Active
IC50 [28]: 2500 nM
MIC50 [2]: 1 µg/mL (≈ 1.46 µM)
MIC90 [2]: 8 µg/mL (≈ 11.7 µM)
MIC50 [4]: 1 µg/mL (≈ 1.46 µM)
Kcat/Km [8]: 70000 M⁻¹ s⁻¹
Tm [29]: 51 °C
MIC [30]: 0.5 µg/mL (≈ 0.728 µM)
t1/2 [31]: > 1 h
ΔTm [32]: 7 °C
concentration at 2 h [33]: 1400 ng/mL
solubility kinetic [34]: > 100 µM
inhibition [35]: 63%
t1/2 [36]: > 1 h
MIC [37]: > 16 µg/mL
Kcat [38]: 7 s⁻¹
Activity [39]: Not Active
Kcat/Km [9]: 20000 M⁻¹ s⁻¹
MIC [40]: 2 µg/mL

CC(C)(O/N=C(\C(=O)N[C@@H]1C(=O)N2C(C(=O)[O-])=C(C[N+]3(CCNC(=O)c4ccc(O)c(O)c4Cl)CCCC3)CS[C@H]12)c1csc(N)n1)C(=O)O [CEFIDEROCOL]
MIC [10]: 0.5 µg/mL
MIC [41]: 0.06 µg/mL (≈ 0.0798 µM)
MIC [16]: 1 µg/mL
MIC [25]: 2 µg/mL
MIC [30]: 0.13 µg/mL (≈ 0.173 µM)
MIC [42]: 0.13 µg/mL
MIC [37]: 0.25 µg/mL

CC(C)(O/N=C(\C(=O)N[C@@H]1C(=O)N2C(C(=O)[O-])=C(C[n+]3ccccc3)CS[C@H]12)c1csc(N)n1)C(=O)O [CEFTAZIDIME]
MIC50 [1]: > 64 µg/mL
MIC90 [1]: > 64 µg/mL
MIC [16]: 1 µg/mL
MIC50 [2]: 4 µg/mL (≈ 7.32 µM)
MIC90 [2]: > 16 µg/mL
MIC50 [4]: 2 µg/mL (≈ 3.66 µM)
MIC90 [4]: > 16 µg/mL
MIC [30]: 1 µg/mL (≈ 1.83 µM)
MIC [42]: 1 µg/mL
MIC [37]: 1 µg/mL
Tm [43]: 56.5 °C
